Measured values: article PMC4254804 (Nature communications, 2014)

Biological target: TopBP1 (Homo sapiens, UniProt Q92547)
Format: biochemical
How it was run: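 E. coli BL21-expressed (0.1 mM IPTG) TopBP1-BRCT7/8, GST cleaved off with PreScission, 2 μg preincubated with compound in NETN-A (50 mM NaCl, 1 mM EDTA, 20 mM Tris, 0.5% NP-40), 3 h, 4°C, rotating. Then 2 μg biotin-pS1159 peptide (non-phospho peptide control; streptavidin-Sepharose) or GST-p53-DBD (GST control; glutathione-Sepharose) added, 3 h, 4°C. Six NETN-B washes; SDS-PAGE, anti-TopBP1 immunoblot.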

TopBP1, sequence (Q92547 1264-1493 limits assumed): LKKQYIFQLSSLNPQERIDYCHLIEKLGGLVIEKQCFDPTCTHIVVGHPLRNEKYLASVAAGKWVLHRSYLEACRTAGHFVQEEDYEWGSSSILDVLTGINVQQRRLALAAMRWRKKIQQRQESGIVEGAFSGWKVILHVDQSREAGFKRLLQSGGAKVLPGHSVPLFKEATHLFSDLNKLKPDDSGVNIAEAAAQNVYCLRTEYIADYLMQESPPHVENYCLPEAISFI

Pulldown competition with purified proteins: biotin-pS1159 peptide streptavidin: submicromolar
SMILES: O=C(O)CN(CC(=O)O)Cc1cc2c(cc1O)Oc1cc(O)c(CN(CC(=O)O)CC(=O)O)cc1C21OC(=O)c2ccccc21 [calcein]
